Measured values reported in ChEMBL document CHEMBL4837248, “Discovery and SAR Evolution of Pyrazole Azabicyclo[3.2.1]octane Sulfonamides as a Novel Class of Non-Covalent N-Acylethanolamine-Hydrolyzing Acid Amidase (NAAA) Inhibitors for Oral Administration” (J Med Chem, 2021).
Activity calls are given as the source filed them. No cut-off for these calls is given here.

Molecular target: T1, N-acylethanolamine-hydrolyzing acid amidase (Homo sapiens) (UniProt Q02083)
T1 sequence (whole entry): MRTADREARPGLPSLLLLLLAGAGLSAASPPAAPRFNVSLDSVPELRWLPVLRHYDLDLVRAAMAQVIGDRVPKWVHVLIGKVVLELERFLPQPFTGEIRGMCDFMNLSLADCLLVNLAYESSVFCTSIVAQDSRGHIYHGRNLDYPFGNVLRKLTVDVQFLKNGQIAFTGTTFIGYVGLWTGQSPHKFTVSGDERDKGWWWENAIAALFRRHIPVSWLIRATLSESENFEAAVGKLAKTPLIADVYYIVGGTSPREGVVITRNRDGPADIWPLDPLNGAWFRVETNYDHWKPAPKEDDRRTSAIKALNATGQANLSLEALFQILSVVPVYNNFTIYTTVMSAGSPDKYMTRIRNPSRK
Assay: Inhibition of recombinant human NAAA expressed in HEK293 cells using PAMCA as fluorogenic substrate at 50 uM preincubated for 30 mins followed by substrate addition and measured after 50 mins by fluorescence assay relative to control
Format: cell-based
Details: not given
Procedure, shortened: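 Lysosomal-type enzyme-enriched lysate from HEK-293 cells stably expressing human NAAA (4 μg protein), preincubated 30 min with compound or 5% DMSO in 100 mM citrate/phosphate pH 4.5 with 3.0 mM DTT, 0.1% NP40, 0.05% BSA, 150 mM NaCl. Reaction started with PAMCA substrate (2 μM), run 50 min at 37 °C. Fluorescence read at ex 355/em 460 nm against enzyme-free background.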

Structure (SMILES) | inhibition
Cc1n[nH]c(C)c1S(=O)(=O)N1[C@@H]2CC[C@H]1C[C@H](Oc1cnccn1)C2 | < 10%
Cc1n[nH]c(C)c1C(=O)N1CCC(Oc2cnccn2)CC1 | < 10%
Cc1cnn(C)c1S(=O)(=O)N1CCC(Oc2cnccn2)CC1 | < 10%
Cc1n[nH]c(C)c1S(=O)(=O)N1CCC(Nc2cnccn2)CC1 | < 10%
Cc1n[nH]c(C)c1S(=O)(=O)N1C[C@H]2CCC[C@@H](C1)[C@H]2Oc1cnccn1 | < 10%
Cc1n[nH]c(C)c1S(=O)(=O)N1CCC(Cc2cnccn2)CC1 | < 10%
Cc1n[nH]c(C)c1S(=O)(=O)N1CC(Oc2cnccn2)C1 | < 10%
Cc1n[nH]c(C)c1S(=O)(=O)N[C@H]1CC[C@H](Oc2cnccn2)CC1 | < 10%
Cc1noc(C)c1S(=O)(=O)N1CCC(Oc2cnccn2)CC1 | < 10%
Cc1n[nH]c(C)c1S(=O)(=O)N1CCC(c2cnccn2)CC1 | < 10%
COc1n[nH]c(C)c1S(=O)(=O)N1CCC(Oc2cnccn2)CC1 | < 10%
Cc1n[nH]cc1S(=O)(=O)N1CCC(Oc2cnccn2)CC1 | < 10%
Cc1nn(C)c(C)c1S(=O)(=O)N1CCC(Oc2cnccn2)CC1 | < 10%
O=S(=O)(c1cn[nH]c1)N1CCC(Oc2cnccn2)CC1 | < 10%

Molecular target: T1, N-acylethanolamine-hydrolyzing acid amidase (Homo sapiens)
Assay: Inhibition of ARN14686 probe binding to human NAAA expressed in HEK293 cells preincubated for 2 hrs followed by ARN14686 probe addition and measured after 15 mins by fluorescence assay
Format: cell-based
Details: time 135.0 min
Procedure, shortened: (§1)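 Lysosomal enrichment (0.5 mg/mL) from HEK293 cells overexpressing human NAAA was preincubated 2 h at 37 °C with compound at a final 20 μM (2% DMSO); DMSO-only controls were included. ARN14686 probe (20 μM) was then added at 37 °C for 15 min or 4 h. An Alexa Fluor 545 azide was attached by CuSO4/TCEP/TBTA click chemistry (2 h, 25 °C). Read-out was SDS-PAGE in-gel fluorescence at 532 nm, with Coomassie loading control.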

Structure (SMILES) | inhibition
CCOCc1cnc(O[C@H]2C[C@H]3CC[C@@H](C2)N3S(=O)(=O)c2c(C)n[nH]c2C)cn1 | Active

Molecular target: T1, N-acylethanolamine-hydrolyzing acid amidase (Homo sapiens)
Assay: Inhibition of ARN14686 probe binding to human NAAA expressed in HEK293 cells preincubated for 2 hrs followed by ARN14686 probe addition and measured after 4 hrs by fluorescence assay
Format: cell-based
Details: time 6.0 hrs
Procedure, shortened: as §1

Structure (SMILES) | inhibition
CCOCc1cnc(O[C@H]2C[C@H]3CC[C@@H](C2)N3S(=O)(=O)c2c(C)n[nH]c2C)cn1 | inactive
